# Kir21 block = Kir2.1 (mouse) channel inhibition. HEK293-Kir2.1, FluxOR thallium flux fluorescence; active compounds read low. B-score at 10 µM. actives 0.85% (n = 310,000). AID 1672;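 active = fluorescence ratio B-score at or below minus 3 SD of library scores, with starting-brightness B-score within 2 SD, cut at about -4.2 in these data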;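 note: channel flux triggered by added potassium and thallium sulfate stimulus; B-score of peak minus minimum fluorescence over baseline after thallium stimulus; more negative B-score means stronger Kir2.1 block with less thallium influx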
# KCNK3 block = human KCNK3 channel inhibition, primary screen | O14649 | CHO-KCNK3 thallium flux, FluxOR fluorescence; active compounds read low | B-score at 10 µM | actives 0.84% (n = 340,000) | AID 602410;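 active = B-score under library mean minus 4 SD, starting fluorescence ratio at most library mean plus 5 SD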;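 note: more negative B-score means stronger inhibition of thallium flux through KCNK3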
# KCNQ1 inh = blocks the human KCNQ1 potassium channel | P51787 | CHO-K1 KCNQ1, FluxOR thallium flux fluorescence; active compounds read high | B-score at 10 µM | actives 1.3% (n = 310,000) | AID 2642;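 active = compounds whose thallium flux B-score, printed positive for inhibition, exceeds three library SD while starting fluorescence stays within three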;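 note: channel opened by potassium depolarization with thallium stimulus after 20 min compound exposure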
# KCNQ1 pot = human KCNQ1 channel potentiation or activation; P51787; CHO-K1 KCNQ1, thallium flux FluxOR fluorescence; active compounds read high; B-score at 10 µM; actives 0.35% (n = 310,000); AID 2648;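 active = fluorescence ratio B-score, a plate-corrected score, at least three library SD, with initial intensity B-score within 5 SD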
#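 Doses: Single concentration per compound, DMSO matched to controls | Test system: KCNQ1-transfected CHO-K1 cells | Timing: 90 min dye loading and 20 min compound exposure, both at room temperature | Measured by: Kinetic FluxOR thallium fluorescence, 10-s 1-Hz baseline, 110-s post-stimulus read | Medium: Assay buffer with matched DMSO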
# KCNK9 inh = inhibitors of human KCNK9 two-pore domain potassium channel; HEK293 KCNK9, FluxOR thallium flux fluorescence; active compounds read low; actives 1.2% (n = 310,000); B-score at 10 µM; Q9NPC2;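 active = ratio B-score over 3 SD below the library mean, with starting fluorescence within 5 SD of its mean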;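 note: negative B-score means less thallium flux so channel inhibition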
# Target sequence (Q9NPC2 whole entry, looked up, the tested form may be a part): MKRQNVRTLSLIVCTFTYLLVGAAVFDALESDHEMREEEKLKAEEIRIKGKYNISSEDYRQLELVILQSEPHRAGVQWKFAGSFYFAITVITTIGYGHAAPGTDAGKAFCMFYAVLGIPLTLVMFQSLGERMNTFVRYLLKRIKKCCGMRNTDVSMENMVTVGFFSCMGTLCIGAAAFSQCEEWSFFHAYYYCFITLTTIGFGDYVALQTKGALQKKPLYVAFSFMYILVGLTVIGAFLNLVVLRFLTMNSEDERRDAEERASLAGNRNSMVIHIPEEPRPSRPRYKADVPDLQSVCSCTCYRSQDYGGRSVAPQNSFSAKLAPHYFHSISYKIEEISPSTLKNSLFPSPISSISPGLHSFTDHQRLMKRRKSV
# hERG protect = shields human hERG channel from block by proarrhythmic agents; CHO-hERG, FluxOR thallium flux, dofetilide IC70 present; activation (rescue from dofetilide block), less the hit threshold, % at 10 µM; actives 0.51% (n = 310,000); AID 1511;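 active = activation above the mean of controls blocked by dofetilide plus 5 SD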;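 note: thallium influx through hERG after potassium depolarization seen as dye fluorescence rise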
# KCNK3 confirm = confirmation of human KCNK3 two-pore domain potassium channel inhibitors; ratio percent of control, % at 10 µM; shares compounds with KCNK3 block; actives 99% (n = 2,400); CHO-KCNK3 thallium flux, FluxOR fluorescence; 0% buffer, 100% carvedilol maximal block; AID 651638;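 active = ratio percent of control, averaged over triplicates, above buffer control mean plus 5 SD, cut at about 64% in these data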;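 note: ratio is the fluorescence rise from min to max over baseline after thallium stimulus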
# KCNK3 noninduced = activity in cells without induced KCNK3 expression. shares compounds with KCNK3 block. non-induced KCNK3 parental cells, FluxOR thallium flux; active compounds read low. thallium flux ratio (lower = more inhibition) at 10 µM. actives 40% (n = 2,400). AID 651747;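 active = thallium flux ratio, averaged over three wells, more than 5 SD below the buffer control mean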;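 note: host cells are CHO cells without KCNK3 induction; ratio is peak minus trough fluorescence over baseline then normalized to buffer controls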
# Active calls of the source: *; i = inactive; · = no result given. The list is not random: actives were taken first. Their share in the collection is about 3.7%.
SMILES,Kir21 block,KCNK3 block,KCNQ1 inh,KCNQ1 pot,KCNK9 inh,hERG protect,KCNK3 confirm,KCNK3 noninduced
COc1ccc(Nc2cc(C)nc3ccccc23)cc1,-4,i,i,i,i,-8,·,·
Cc1c(C(=O)N2CCN(c3ccccc3)CC2)sc2ncnc(N3CCN(c4ccccn4)CC3)c12,-0.25,i,i,i,i,-5,·,·
Cc1ccc(NC2CCCN(C(=O)CCN3CCOCC3)C2)cc1C (stereo not given),1,i,i,i,i,-10,·,·
O=C(N/N=C/c1ccc(OC2CSC2)cc1)c1ccccc1,-0.16,i,i,i,i,-6,·,·
CCOc1ccc(/C=C/C(O)=C2/C(=O)N(C)C3(C)CC2c2ccccc2O3)cc1OC (stereo not given),-0.94,-9.9*,i,i,i,-11,88*,i
Cc1onc(-c2ccccc2)c1C(=O)OCCOc1ccc([N+](=O)[O-])cc1[N+](=O)[O-],-1,-10*,i,i,i,-13,92*,i
CNc1ccc(Br)cc(C(=O)/C=C/c2ccc(Cl)cc2Cl)c1=O,0.24,-9.7*,10*,i,i,-18,117*,0.12*
O=c1c2ccccc2c(-c2ccccc2)nn1-c1cc(Cl)ccc1[N+](=O)[O-],·,i,·,·,·,·,·,·
CC1CN(c2nc3ccccc3nc2SCC(=O)Nc2ccc(F)cc2)CC(C)O1 (stereo not given),2.4,-8.7*,i,i,i,-15,106*,0.14*
C=CCn1c(SCC(=O)N2CCN(C(=O)c3ccco3)CC2)nc2sc(CC)cc2c1=O,0.13,-11*,i,i,i,-16,120*,0.15*
CCc1ccc(OCC(=O)NC(=S)Nc2cccc(CO)c2)c(Br)c1,0.17,i,i,i,i,-8,·,·
CCOC(=O)c1ccc(NC2c3ccccc3C(=O)N2c2cccnc2)cc1 (stereo not given),-2.1,-9.7*,i,i,i,-12,112*,i
O=C(c1ccccc1Cl)N1N=C(c2cccs2)CC1c1cccc(O)c1 (stereo not given),-0.69,i,i,i,i,-11,·,·
CC(C)(C)c1ccc(C(=O)NCc2nnc(SCC(=O)NCC3CCCO3)o2)cc1 (stereo not given),-1.2,i,i,i,i,-3,·,·
COc1ccc(/C=C/C(=O)OCc2cccc([N+](=O)[O-])c2)cc1,-1.3,-9.6*,i,i,i,-24,95*,0.14*
CC(O)CNCc1ccc(-c2ccccc2)cc1 (stereo not given),0.15,i,i,i,i,-8,·,·
Cc1ccc(S(=O)(=O)N(CC(=O)N/N=C/c2ccco2)Cc2ccccc2)cc1,1.3,i,i,i,i,-13,·,·
COc1ccccc1-c1cc(C(=O)N2CCc3ccccc3C2)c2ccccc2n1,0.01,·,i,i,i,-18,·,·
COc1ccc(-c2cc(C(=O)Nc3ccccc3N3CCOCC3)c3ccccc3n2)cc1OC,0.15,-8.7*,i,i,i,-19,95*,0.13*
O=C(N/C(=C/c1ccco1)C(=O)N1CCOCC1)c1ccccc1Br,2.1,i,i,i,i,-4,·,·
Oc1ccc(Cl)cc1C1=NNC(c2cc(Br)cc3c2OCOC3)C1 (stereo not given),1.6,-8.8*,i,i,i,-3,96*,i
CCOC(=O)C1=C(C)N=C2SC(C)C(=O)N2C1c1ccc(OC(C)=O)c(OCC)c1 (stereo not given),-1.5,·,i,i,i,-9,·,·
O=C1CN(C(=O)/C=C/c2ccc(Br)cc2)CCN1,2.2,i,i,i,i,-6,·,·
Cc1nc(SCC(=O)N2CCOCC2)c2c(C)c(C)sc2n1,1,i,i,i,i,-4,·,·
O=C1/C(=C/c2ccc(Br)cc2)Oc2cc(O)ccc21,-1.1,-12*,6*,i,i,-2,119*,0.13*
SMILES,Kir21 block,KCNK3 block,KCNQ1 inh,KCNQ1 pot,KCNK9 inh,hERG protect,KCNK3 confirm,KCNK3 noninduced
CCOC(=O)[C@H]1[C@H]2COc3ccc(Cl)cc3[C@@H]2N2C(=O)CNC(=O)[C@@]12C,·,i,·,·,·,·,·,·
CCCCCCNCc1ccc(Br)cc1,-1.4,-9.7*,i,i,i,-6,77*,i
O=C(NCN1CCOCC1)c1cnccn1,-0.13,i,i,i,i,-7,·,·
Cc1ccc(N(C)S(=O)(=O)c2cc(-c3cnc(C4CC4)o3)ccc2C)cc1,-0.16,-11*,i,i,i,-12,145*,i
O=C(N/N=C/c1c[nH]c2ccc(Br)cc12)c1ccn(Cc2ccc(Cl)cc2Cl)n1,0.57,-9.8*,i,i,-7.2*,-12,79*,i
O=C(c1cccc(F)c1)N1CCN(Cc2ccco2)CC1,-1.5,i,i,i,i,-1,·,·
C/C(=N\OCc1nc2ccccc2c(=O)n1/N=C/c1cc([N+](=O)[O-])ccc1O)c1ccccc1,-0.92,-9.1*,6*,i,i,-31,95*,0.12*
O=C1CN(c2nc(-c3ccccc3)c3cc(Cl)ccc3n2)c2ccccc2N1,0.39,i,i,i,i,-12,·,·
Cc1nnc(NC(=O)c2sc3ccccc3c2Cl)s1,-1.7,i,i,i,i,-4,·,·
COc1ccc(N=Cc2c(O)c3ccccc3n2C(C)=O)cc1,-4.7,-13*,i,i,i,-17,143*,0.098*
CCC(C)(c1ccc(C(=O)OC)s1)c1ccc(C(=O)OC)s1,-2.1,-9.1*,i,i,i,-7,119*,0.14*
CC1(C)Cc2cccc(C(=O)NCc3ccco3)c2O1,0.05,-11*,i,i,i,-8,105*,i
Fc1ccc(Br)cc1/C=N/N1CCN(c2ccccc2)CC1,-0.04,-9.3*,i,i,i,-4,96*,i
O=C(N/N=C/c1c[nH]c2ccccc12)c1ccn(Cc2ccc(Cl)cc2)n1,0.97,-11*,i,i,i,-16,98*,0.15*
CCOCCCNC(=O)/C(C#N)=C/c1ccc(Cl)c([N+](=O)[O-])c1,0.92,-9.1*,i,i,i,-22,122*,0.12*
Cc1cc2oc(=O)cc(CN(C)Cc3ccccc3Cl)c2cc1C,1.3,-10*,6*,i,i,-9,57*,i
Oc1cc2c(cc1CN1CCN(c3cccc(C(F)(F)F)c3)CC1)CCC2,0.56,-9.4*,i,i,i,-14,100*,0.15*

# Source: PubChem
